Test results reported in ChEMBL document CHEMBL1156066 (J Med Chem, 2009).
In brackets after ≈: the same amount, converted by molar mass. Each block holds one compound with its values, some of them ahead of it.

What was measured:
[1] = target: T1, Cytochrome P450 3A4 (Homo sapiens, UniProt P08684); test: Inhibition of recombinant CYP3A4 using 7-benzyloxyresorufin as substrate; type: ADME
[2] = Cytotoxicity against human PBMC; type: cell-based
[3] = Inhibition of HIV1 LAI gp120/CD4 interaction in human HeLa67 cells assessed as inhibition of viral entry after 3 days by luciferase reporter gene assay; type: cell-based
Outline: (§1)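 HeLa 67 cells (HeLa expressing CD4, CCR5 and CXCR4; DMEM, 10% heat-inactivated FBS, penicillin/streptomycin) were plated at 10^5 cells/well the day before infection. They were then infected with HIV LAI-Δenv-luc pseudotyped with JRFL or LAI envelope, in the presence of 10-step 3-fold DMSO serial dilutions (30 mM stocks), run in duplicate. After 3 days at 37 C, firefly luciferase was read. EC50 was from a one-site fit.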

[4] = Cytotoxicity against human lung cancer cell; type: cell-based, Cancer cell lines; conditions: lung cancer cells
[5] = tested on: Hepatocyte; test: Cytotoxicity against human hepatocytes up to 200 uM in presence of CYP450 enzymes; type: ADME, cell-based
Outline: (§2)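 Hepatocytes in vitro were exposed to concentrations up to 200 μM, with or without expression of each of the four major CYP 450 enzymes.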

[6] = Aqueous solubility of crystalline form of compound in buffer solution of pH 10 at 25 degC; type: physicochemical
[7] = Oral bioavailability in rat at 5 mg/kg administered as crystalline suspension; type: ADME, organism-based; conditions: in vivo
[8] = Stability at pH 7 after 48 hrs; type: physicochemical; conditions: buffer, pH 7, 48 h
Outline: (§3)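 The compound was held in solution at pH 2 or pH 7 for 48 h at 37 C and then checked for chemical change.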

[9] = Cytotoxicity against human cervical cancer cells; type: cell-based, Cancer cell lines
[10] = Terminal half life in rat at 5 mg/kg, iv; type: ADME, organism-based; set-up: dose 5 mg/kg, route intravenous; conditions: in vivo, read-out: beta t1/2 (converted)
[11] = target: Cytochrome P450 2C19 (Homo sapiens, UniProt P33261); test: Inhibition of recombinant CYP2C19; type: ADME
Sequence of Cytochrome P450 2C19 (P33261 whole entry): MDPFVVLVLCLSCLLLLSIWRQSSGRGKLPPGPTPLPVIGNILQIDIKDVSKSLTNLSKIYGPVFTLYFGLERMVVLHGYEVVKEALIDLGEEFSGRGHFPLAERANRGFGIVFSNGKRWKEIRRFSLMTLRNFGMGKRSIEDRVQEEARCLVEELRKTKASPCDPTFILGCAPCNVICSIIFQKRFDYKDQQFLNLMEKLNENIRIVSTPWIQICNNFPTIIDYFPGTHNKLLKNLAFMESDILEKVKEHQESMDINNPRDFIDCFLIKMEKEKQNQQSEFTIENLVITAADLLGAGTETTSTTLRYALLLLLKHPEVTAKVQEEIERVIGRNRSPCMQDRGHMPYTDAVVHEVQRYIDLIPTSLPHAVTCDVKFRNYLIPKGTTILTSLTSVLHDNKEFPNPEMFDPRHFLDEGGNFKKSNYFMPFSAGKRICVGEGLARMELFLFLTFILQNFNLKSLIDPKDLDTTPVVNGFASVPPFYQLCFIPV

[12] = Oral bioavailability in monkey at 5 mg/kg; type: ADME, organism-based, Macaca mulatta; conditions: rhesus monkey, in vivo
[13] = tested on: Hepatocyte; test: Cytotoxicity against human hepatocytes up to 200 uM in absence of CYP450 enzymes; type: ADME, cell-based; outline: as §2
[14] = target: Cytochrome P450 2C9 (Homo sapiens, UniProt P11712); test: Inhibition of recombinant CYP2C9; type: ADME
Sequence of Cytochrome P450 2C9 (P11712 whole entry): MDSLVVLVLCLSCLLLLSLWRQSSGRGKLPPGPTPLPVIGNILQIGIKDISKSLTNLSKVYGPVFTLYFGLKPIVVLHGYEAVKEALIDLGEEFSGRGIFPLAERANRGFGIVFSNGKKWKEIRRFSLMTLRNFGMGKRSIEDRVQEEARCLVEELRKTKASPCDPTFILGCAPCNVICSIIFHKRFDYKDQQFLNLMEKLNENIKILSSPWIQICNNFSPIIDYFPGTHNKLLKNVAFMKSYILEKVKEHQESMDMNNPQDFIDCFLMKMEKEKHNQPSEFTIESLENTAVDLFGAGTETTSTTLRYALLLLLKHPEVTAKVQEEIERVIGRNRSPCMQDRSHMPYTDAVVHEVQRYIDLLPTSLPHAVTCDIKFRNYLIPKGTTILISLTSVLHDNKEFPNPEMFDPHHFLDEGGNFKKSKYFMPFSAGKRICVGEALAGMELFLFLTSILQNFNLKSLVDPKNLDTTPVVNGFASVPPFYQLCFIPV

[15] = target: Cytochrome P450 2D6 (Homo sapiens, UniProt P10635); test: Inhibition of recombinant CYP2D6; type: ADME
Sequence of Cytochrome P450 2D6 (P10635 whole entry): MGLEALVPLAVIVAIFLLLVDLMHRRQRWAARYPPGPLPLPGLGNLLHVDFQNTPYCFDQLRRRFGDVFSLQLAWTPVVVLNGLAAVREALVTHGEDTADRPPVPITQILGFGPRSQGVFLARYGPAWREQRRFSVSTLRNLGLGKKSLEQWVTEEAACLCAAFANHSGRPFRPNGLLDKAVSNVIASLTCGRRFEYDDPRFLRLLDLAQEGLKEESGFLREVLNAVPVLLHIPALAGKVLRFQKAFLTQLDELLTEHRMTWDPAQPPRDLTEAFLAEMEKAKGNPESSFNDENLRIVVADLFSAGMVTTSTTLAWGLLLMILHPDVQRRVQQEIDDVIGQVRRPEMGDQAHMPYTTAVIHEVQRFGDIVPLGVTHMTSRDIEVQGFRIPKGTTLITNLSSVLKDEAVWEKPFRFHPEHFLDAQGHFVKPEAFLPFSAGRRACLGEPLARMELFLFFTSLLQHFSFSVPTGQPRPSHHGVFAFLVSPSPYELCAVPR

[16] = Ratio of plasma concentration in monkey at 5 mg/kg, po to EC50 for HIV1 clinical isolates; type: ADME, organism-based; set-up: dose 5 mg/kg, route oral; conditions: in vivo
[17] = Aqueous solubility of crystalline form of compound in buffer solution of pH 6.5 at 25 degC; type: physicochemical
Outline: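 Solubility of the crystalline solid was measured 24-72 h after adding it to phosphate buffered solution, pH 6.5, at room temperature.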

[18] = tested on: Rattus norvegicus; test: AUC in rat at 5 mg/kg, po; type: ADME, organism-based, Plasma; set-up: dose 5 mg/kg, route oral; conditions: in vivo
[19] = Permeability across human Caco-2 cell membrane at pH 6.5; type: ADME, cell-based; conditions: Caco-2, pH 6.5, read-out: permeability
[20] = Cytotoxicity against human MT2 cells after 3 days by XTT assay; type: cell-based
Outline: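 Uninfected MT-2 cells were exposed to 10-step 3-fold serial compound dilutions (30 mM DMSO stocks), run in parallel with the antiviral assay. Cell health was read by XTT after 3 days. CC50 was fitted with the same one-site equation as EC50.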

[21] = tested on: Human immunodeficiency virus 1; test: Antiviral activity against HIV1 clinical isolates; type: functional, organism-based
[22] = Metabolic stability in human liver microsomes assessed as half life; type: ADME, Microsome
[23] = target: T1, Cytochrome P450 3A4; test: Inhibition of recombinant CYP3A4 using benzyloxy-4-(trifluoromethyl)coumarin as substrate; type: ADME
[24] = Ratio of plasma concentration in dog at 5 mg/kg, po to EC50 for HIV1 clinical isolates; type: ADME, organism-based; set-up: dose 5 mg/kg, route oral; conditions: in vivo
[25] = Solubility at pH 4 to 8; type: physicochemical; conditions: buffer
[26] = Cytotoxicity against human neuronal tumor cells; type: cell-based
[27] = target: Voltage-gated inwardly rectifying potassium channel KCNH2 (Homo sapiens, UniProt Q12809); test: Inhibition of human ERG by channel flux assay
Sequence of Voltage-gated inwardly rectifying potassium channel KCNH2 (Q12809 whole entry): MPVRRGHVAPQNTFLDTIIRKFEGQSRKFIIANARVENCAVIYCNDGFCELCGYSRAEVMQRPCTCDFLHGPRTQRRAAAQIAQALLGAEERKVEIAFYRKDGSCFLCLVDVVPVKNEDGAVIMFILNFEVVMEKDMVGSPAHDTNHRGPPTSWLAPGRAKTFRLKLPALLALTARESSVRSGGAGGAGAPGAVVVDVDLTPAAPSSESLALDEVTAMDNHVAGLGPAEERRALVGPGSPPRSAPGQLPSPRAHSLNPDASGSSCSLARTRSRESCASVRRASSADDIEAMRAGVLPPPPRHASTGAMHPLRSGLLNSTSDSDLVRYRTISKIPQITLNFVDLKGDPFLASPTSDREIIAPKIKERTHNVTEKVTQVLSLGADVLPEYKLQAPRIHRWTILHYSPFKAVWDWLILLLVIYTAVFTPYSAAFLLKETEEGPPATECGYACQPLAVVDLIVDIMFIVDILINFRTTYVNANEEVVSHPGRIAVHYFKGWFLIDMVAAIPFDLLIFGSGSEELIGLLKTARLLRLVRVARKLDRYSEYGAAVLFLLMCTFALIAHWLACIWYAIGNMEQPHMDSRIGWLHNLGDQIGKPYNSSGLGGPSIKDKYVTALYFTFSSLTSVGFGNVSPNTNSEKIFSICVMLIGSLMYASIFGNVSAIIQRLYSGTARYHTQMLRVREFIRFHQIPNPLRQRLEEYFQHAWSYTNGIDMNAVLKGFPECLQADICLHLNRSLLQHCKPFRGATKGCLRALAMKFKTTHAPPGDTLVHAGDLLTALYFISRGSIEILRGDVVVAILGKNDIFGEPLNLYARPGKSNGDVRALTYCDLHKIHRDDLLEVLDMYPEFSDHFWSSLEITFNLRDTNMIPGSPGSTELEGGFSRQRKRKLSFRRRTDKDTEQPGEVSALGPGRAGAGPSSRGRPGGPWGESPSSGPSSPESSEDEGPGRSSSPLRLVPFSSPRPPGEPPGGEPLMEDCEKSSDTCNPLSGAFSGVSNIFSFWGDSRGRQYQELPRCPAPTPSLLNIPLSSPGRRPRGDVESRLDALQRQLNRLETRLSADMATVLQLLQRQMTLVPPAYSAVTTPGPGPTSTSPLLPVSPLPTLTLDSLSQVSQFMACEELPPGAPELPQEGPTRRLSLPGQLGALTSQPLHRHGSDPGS

[28] = Cytotoxicity against human larynx cancer cells; type: cell-based, Cancer cell lines
[29] = Cytotoxicity against human T cell; type: cell-based; conditions: T cells
[30] = Cmax in dog at 200 mg/kg; type: ADME, organism-based, Canis lupus familiaris; set-up: dose 200 mg/kg; conditions: in vivo
Outline: (§4)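 Dogs were dosed at 200 mpk, with ECG monitored for drug-related changes and plasma Cmax determined.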

[31] = Lipophilicity, log D at pH 6.5; type: physicochemical; conditions: buffer
Outline: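 Log D was measured by the octanol/water shake-flask method using phosphate buffered solution, pH 6.5.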

[32] = target: T2, Cytochrome P450 1A2 (Homo sapiens, UniProt P05177); test: Inhibition of recombinant CYP1A2; type: ADME
T2 sequence (P05177 whole entry): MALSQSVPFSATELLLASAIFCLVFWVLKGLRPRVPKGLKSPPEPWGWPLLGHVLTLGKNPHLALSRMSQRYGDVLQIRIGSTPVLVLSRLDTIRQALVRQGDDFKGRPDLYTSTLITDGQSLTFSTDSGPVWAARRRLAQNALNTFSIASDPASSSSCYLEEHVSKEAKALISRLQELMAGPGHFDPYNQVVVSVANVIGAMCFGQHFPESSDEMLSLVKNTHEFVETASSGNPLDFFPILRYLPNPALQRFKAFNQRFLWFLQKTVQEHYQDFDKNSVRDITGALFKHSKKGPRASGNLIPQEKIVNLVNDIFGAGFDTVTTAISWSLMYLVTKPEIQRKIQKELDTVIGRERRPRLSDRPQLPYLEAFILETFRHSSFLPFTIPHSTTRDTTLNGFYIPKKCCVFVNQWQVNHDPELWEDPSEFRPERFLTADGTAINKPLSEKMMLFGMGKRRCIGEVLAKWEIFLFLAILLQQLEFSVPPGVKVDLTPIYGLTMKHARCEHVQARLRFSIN

[33] = Cytotoxicity against HEK cells; type: cell-based, HEK293; conditions: human
[34] = Inhibition of HIV1 JRFL gp120/CD4 interaction in human HeLa67 cells assessed as inhibition of viral entry after 3 days by luciferase reporter gene assay; type: cell-based; outline: as §1
[35] = Cytotoxicity against human hepatic cancer cells; type: cell-based, Cancer cell lines
[36] = Ratio of plasma concentration in rat at 5 mg/kg, po to EC50 for HIV1 clinical isolates; type: ADME, organism-based; set-up: dose 5 mg/kg, route oral; conditions: in vivo
[37] = Aqueous solubility of crystalline form of compound in buffer solution of pH 1.5 at 25 degC; type: physicochemical
[38] = Stability at pH 2 after 48 hrs; type: physicochemical; conditions: buffer, pH 2, 48 h; outline: as §3
[39] = Solubility at pH 1.5; type: physicochemical; conditions: buffer
[40] = tested on: Canis familiaris; test: Cardiotoxicity in dog assessed as changes in ECG at 200 mg/kg; type: toxicity, organism-based, Canis lupus familiaris; set-up: dose 200 mg/kg; conditions: in vivo; outline: as §4
[41] = Aqueous solubility of crystalline form of compound in buffer solution of pH 11 at 25 degC; type: physicochemical
[42] = Oral bioavailability in dog at 5 mg/kg; type: ADME, organism-based, Canis lupus familiaris; conditions: in vivo
[43] = Aqueous solubility of crystalline form of compound in buffer solution of pH 2.1 at 25 degC; type: physicochemical

T1 sequence (P08684 whole entry): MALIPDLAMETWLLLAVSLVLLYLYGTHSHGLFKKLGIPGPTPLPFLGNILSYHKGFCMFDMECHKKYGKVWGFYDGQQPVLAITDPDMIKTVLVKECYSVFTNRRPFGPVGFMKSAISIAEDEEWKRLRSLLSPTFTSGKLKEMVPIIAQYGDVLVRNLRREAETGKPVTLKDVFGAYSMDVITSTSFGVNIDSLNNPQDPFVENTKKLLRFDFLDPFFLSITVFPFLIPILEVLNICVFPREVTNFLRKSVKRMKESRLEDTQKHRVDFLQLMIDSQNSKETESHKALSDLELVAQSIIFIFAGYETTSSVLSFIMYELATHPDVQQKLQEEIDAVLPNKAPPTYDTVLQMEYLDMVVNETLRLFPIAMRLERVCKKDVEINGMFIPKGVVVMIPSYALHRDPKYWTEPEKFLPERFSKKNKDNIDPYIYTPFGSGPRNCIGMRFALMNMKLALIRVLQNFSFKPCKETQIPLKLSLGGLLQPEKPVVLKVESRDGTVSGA

SMILES: COc1ncc(OC)c2c(C(=O)C(=O)N3CCN(C(=O)c4ccccc4)CC3)c[nH]c12
IC50 [1]: > 40 µM | CC50 [2]: ≥ 120 µM | EC50 [3]: 0.00115 µM | CC50 [4]: ≥ 120 µM | Activity [5]: Non-toxic | solubility [6]: 250 µg/mL (≈ 592 µM) | bioavailability [7]: 55% | Stability [8]: Stable | CC50 [9]: ≥ 120 µM | half-life [10]: 144 min | IC50 [11]: > 40 µM | bioavailability [12]: 60% | Activity [13]: Non-toxic | IC50 [14]: 30 µM | IC50 [15]: > 40 µM | Ratio [16]: 18 | solubility [17]: 40 µg/mL (≈ 94.7 µM) | AUC [18]: 6.3 µg/h/mL | Papp [19]: 17.8 ×10⁻⁶ cm/s | CC50 at 72 h [20]: > 300 µM | EC50 [21]: 0.0365 µM | half-life [22]: > 100 min | IC50 [23]: > 40 µM | Ratio [24]: 18 | solubility [25]: 40 µg/mL (≈ 94.7 µM) | CC50 [26]: ≥ 120 µM | IC50 [27]: > 80 µM | CC50 [28]: ≥ 120 µM | CC50 [29]: ≥ 120 µM | Cmax [30]: 33 µM | logD [31]: 1.5 | IC50 [32]: > 40 µM | CC50 [33]: ≥ 120 µM | EC50 [34]: 0.00088 µM | CC50 [35]: ≥ 120 µM | Ratio [36]: 18 | solubility [37]: 900 µg/mL (≈ 2130 µM) | Stability [38]: Stable | solubility [39]: 900 µg/mL (≈ 2130 µM) | Activity [40]: Non-toxic

SMILES: COc1ccnc2[nH]cc(C(=O)C(=O)N3CCN(C(=O)c4ccccc4)C[C@H]3C)c12
EC50 [3]: 0.00268 µM | half-life [10]: 18 min | bioavailability [12]: 24% | IC50 [15]: 9.7 µM | solubility [17]: 200 µg/mL (≈ 492 µM) | AUC [18]: 0.5 µg/h/mL | Papp [19]: 5.1 ×10⁻⁶ cm/s | CC50 at 72 h [20]: > 300 µM | EC50 [21]: 0.0615 µM | half-life [22]: 37 min | logD [31]: 1.6 | solubility [41]: 3300 µg/mL (≈ 8120 µM) | bioavailability [42]: 77% | EC50 [34]: 0.00147 µM | solubility [43]: 1300 µg/mL (≈ 3200 µM)

SMILES: C[C@@H]1CN(C(=O)c2ccccc2)CCN1C(=O)C(=O)c1c[nH]c2ncccc12
IC50 [1]: > 40 µM | IC50 [11]: 10 µM | IC50 [14]: 7.9 µM | IC50 [15]: 17 µM | solubility [17]: 936 µg/mL (≈ 2490 µM) | Papp [19]: 16.8 ×10⁻⁶ cm/s | CC50 at 72 h [20]: 280 µM | half-life [22]: 49.5 min | IC50 [23]: > 40 µM | IC50 [27]: > 80 µM | logD [31]: 1.8 | IC50 [32]: > 40 µM | EC50 [34]: 0.0017 µM

SMILES: C[C@@H]1CN(C(=O)c2ccccc2)CCN1C(=O)C(=O)c1c[nH]c2cnccc12
IC50 [1]: > 40 µM | IC50 [11]: 7.2 µM | IC50 [14]: 17 µM | IC50 [15]: 38 µM | solubility [17]: 487 µg/mL (≈ 1290 µM) | Papp [19]: < 1.5 ×10⁻⁶ cm/s | CC50 at 72 h [20]: > 300 µM | half-life [22]: 38.5 min | IC50 [23]: > 40 µM | IC50 [27]: > 80 µM | logD [31]: 1.5 | IC50 [32]: > 40 µM | EC50 [34]: 0.0216 µM

SMILES: C[C@@H]1CN(C(=O)c2ccccc2)CCN1C(=O)C(=O)c1c[nH]c2cccnc12
IC50 [1]: > 40 µM | IC50 [11]: 36 µM | IC50 [14]: > 40 µM | IC50 [15]: > 40 µM | solubility [17]: 932 µg/mL (≈ 2480 µM) | Papp [19]: 7.6 ×10⁻⁶ cm/s | CC50 at 72 h [20]: > 300 µM | half-life [22]: > 100 min | IC50 [23]: > 40 µM | IC50 [27]: > 80 µM | logD [31]: 0.9 | IC50 [32]: > 40 µM | EC50 [34]: 0.0016 µM

More lines, main results first:

IC50 [1]: > 40 µM | EC50 [3]: 0.0049 µM | IC50 [11]: 2.6 µM | IC50 [14]: 5.2 µM | IC50 [15]: 4.8 µM | solubility [17]: 16 µg/mL (≈ 42.6 µM) | Papp [19]: 16.9 ×10⁻⁶ cm/s | half-life [22]: 16.9 min | IC50 [23]: > 40 µM | logD [31]: 1.9 | IC50 [32]: > 40 µM | EC50 [34]: 0.004 µM
SMILES: C[C@@H]1CN(C(=O)c2ccccc2)CCN1C(=O)C(=O)c1c[nH]c2ccccc12
CC50 at 72 h [20]: 200 µM | IC50 [27]: > 80 µM

IC50 [11]: 17 µM | IC50 [14]: > 40 µM | IC50 [15]: > 40 µM | solubility [17]: 419 µg/mL (≈ 1110 µM) | Papp [19]: 1.9 ×10⁻⁶ cm/s | half-life [22]: > 100 min | logD [31]: 1.2 | IC50 [32]: > 40 µM | EC50 [34]: 0.576 µM
SMILES: C[C@@H]1CN(C(=O)c2ccccc2)CCN1C(=O)C(=O)c1c[nH]c2ccncc12
CC50 at 72 h [20]: > 300 µM | IC50 [27]: > 80 µM
